# Assay results published in paper PMC4682886 (ChemMedChem, 2015).
# Like-named read-outs stand apart in the source and are kept apart here.
# Tests used:
# [1] = test system: C. albicans strain HLY4123 and fluconazole-resistant clinical isolates 26 and 45; test: microbe, parasite or virus in culture; assay type: cell-based; settings: for MICcpd (MIC90): compound 31 alone; for FICI: compound 31 and fluconazole; for MICcpd(+Flc) (MIC90): compound 31 in combination with fluconazole; for MIC90: Candida albicans
# [2] = test system: resistant clinical isolates of C. albicans; assay type: cell-based; settings: for Growth (OD600) +Cpd 31 +Fluc: compound 31 3 μM + fluconazole 64 μg/mL; for Growth (OD600) +Cpd 31 +Fluc / Growth (OD600) +Fluc: 16 h in SC at 30°C; for Growth (OD600) +Fluc: fluconazole 64 μg/mL alone
# NIH 3T3 cells = test: Cytotoxicity against NIH 3T3 cells; assay type: cell-based; settings: concentrations up to 1.5 mM, listed as Synazo-1
# Outline: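 Test compound applied to NIH 3T3 cells at concentrations up to 1.5 mM. Values are arithmetic means ± SD of three independent experiments.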
# [3] = test system: C. albicans susceptible strain HLY4123; test: Dose-response curves of test compounds against C. albicans with fluconazole; assay type: cell-based; settings: strain HLY4123, in the presence of fluconazole (0.25 μg/mL); mean ± SD of three independent experiments
# [4] = molecular target: C. albicans sterol α-demethylase (a.k.a. Erg11 or CYP51); settings: ref [71],[72]; cited from earlier work
# [5] = test system: resistant clinical isolates of C. albicans; parameters: unit not given beside the values; settings: ref [69], cited from earlier work
# [6] = in the presence of fluconazole; lowest value; ref [45]; cited from earlier work
compound,measurement,setting,value
"Cc1c(Cl)ccc2c1NC(=O)[C@@]21[C@H]2C(=O)N(c3ccccc3)C(=O)[C@H]2[C@H]2CN(C(=O)OCc3ccccc3)CCN21 (racemic) [Compound 31, (±)-benzyl (3R,3a′R,3b′S,9a′S)-6-chloro-7-methyl-1′,2,3′-trioxo-2′-phenyl-2′,3′,3a′,3b′,4′,6′,7′,9a′-octahydrospiro[indoline-3,9′-pyrrolo[3′,4′:3,4]pyrrolo[1,2-a]pyrazine]-5′(1′H)-carboxylate]",MICcpd (MIC90),[1]; isolate 26,>30 µM
same,FICI,[1]; isolate 26,0.14
same,MICcpd(+Flc) (MIC90),[1]; isolate 26,0.3 µM
same,MICcpd (MIC90),[1]; isolate 45,>30 µM
same,FICI,[1]; isolate 45,0.13
same,MICcpd(+Flc) (MIC90),[1]; isolate 45,0.03 µM
same,MICcpd (MIC90),[1]; strain HLY4123,>300 µM
same,FICI,[1]; strain HLY4123,0.25
same,MICcpd(+Flc) (MIC90),[1]; strain HLY4123,0.03 µM
same,FIC index,"[1]; with fluconazole, in all of the strains tested (susceptible and resistant)",below 0.5
same,toxicity of compound alone against the strains,"[1]; without fluconazole, at the solubility limit",did not have measurable toxicity
same,EC50,"[2]; enhancing the effect of fluconazole against some resistant strains, lowest value",≥ 0.002 µM
same,Growth (OD600) +Cpd 31 +Fluc,[2]; isolate 17,0.76 OD600
same,Growth (OD600) +Cpd 31 +Fluc,[2]; isolate 23,0.60 OD600
same,Growth (OD600) +Cpd 31 +Fluc,[2]; isolate 26,0.83 OD600
same,Growth (OD600) +Cpd 31 +Fluc,[2]; isolate 33,0.88 OD600
same,Growth (OD600) +Cpd 31 +Fluc,[2]; isolate 36,1.07 OD600
same,Growth (OD600) +Cpd 31 +Fluc,[2]; isolate 45,1.03 OD600
same,EC50,"[2]; read-out: Potency +Cpd 31 EC50, isolate 45, fluconazole 64 μg/mL, mean ± SD of three experiments",0.016 ± 2e-06 µM
same,cytotoxicity,NIH 3T3 cells,low toxicity
same,EC50,[3],0.0003 ± 1e-05 µM
"OC(Cn1cncn1)(Cn1cncn1)c1ccc(F)cc1F [Fluconazole, fluconazole, reference compound]",MIC90,"[1]; read-out: MIC90 for fluconazole, susceptible strain, synazo-1 present at 300 nM",0.125 µM
same,MIC90,"[1]; read-out: MICFlc (MIC90), isolate 26, fluconazole alone",836 µM
same,MIC90,"[1]; read-out: MICFlc (MIC90), isolate 45, fluconazole alone",836 µM
same,MIC90,"[1]; read-out: MICFlc (MIC90), strain HLY4123, fluconazole alone",0.5 µM
same,Growth (OD600) +Fluc,[2]; isolate 17,3.96 OD600
same,Growth (OD600) +Fluc,[2]; isolate 23,6.77 OD600
same,Growth (OD600) +Fluc,[2]; isolate 26,6.44 OD600
same,Growth (OD600) +Fluc,[2]; isolate 33,7.38 OD600
same,Growth (OD600) +Fluc,[2]; isolate 36,5.08 OD600
same,Growth (OD600) +Fluc,[2]; isolate 45,9.17 OD600
same,Ki,[4],0.03 µM
same,MICFlc,[5]; isolate 17,32
same,MICFlc,[5]; isolate 23,32
same,MICFlc,[5]; isolate 26,32
same,MICFlc,[5]; isolate 33,64
same,MICFlc,[5]; isolate 36,64
same,MICFlc,[5]; isolate 45,128
CN[C@H]1CC[C@@H](c2ccc(Cl)c(Cl)c2)c2ccccc21 [sertraline],MIC,[6],≥ 0.5 mg/L
